The values that follow come from PMC2248718 (The Journal of General Physiology, 2008).

Experiment [1] has as its target wild-type SUR2A (NBD1) coexpressed with Kir6.2, HEK293 membranes (Mus musculus, UniProt P70170). Nature of the experiment: 8-azido-[γ-32P]ATP photoaffinity labeling, post-incubation with ADP, wild type. It is filed as binding. The following applies: WT; MgADP titration 0.05 to 1.0 mM.
For experiment [2], the system named is ED mutant SUR2A/Kir6.2 channels. Nature of the experiment: Inside-out patch-clamp of ED domain mutant KATP channels. The following applies: ED mutants; 300 μM MgADP, channels inhibited by 300 μM ATP. It is filed as cell-based. A digest of the protocol: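 SUR2A (wild type or ED-mutated) was transiently cotransfected with Kir6.2 (5 μg:1 μg, plus 0.5 μg GFP reporter) into HEK293 cells grown in DMEM/10% FBS/2 mM glutamine, and recorded 48–72 h later. Inside-out patches at −60 mV, 32 ± 1°C. Pipette (mM): KCl 140, CaCl₂ 1, MgCl₂ 1, HEPES-KOH 5, pH 7.3. Bath (mM): KCl 140, MgCl₂ 1, EGTA 5, HEPES-KOH 5, pH 7.3, with nucleotides and drugs added.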
(In patch-clamp work, channel activity is measured electrically.)

The target in experiment [3] is wild-type SUR2A/Kir6.2 KATP channels expressed in HEK293 cells (UniProt P70170+Q14654). Briefly: Inside-out patch-clamp of recombinant wild-type KATP channels. It is filed as cell-based. The following applies: WT.
Experiment [4] concerns ED-mutated SUR2A (entire deletion and Q/N mutants) coexpressed with Kir6.2, HEK293 membranes. Briefly: 8-azido-[γ-32P]ATP photoaffinity labeling, post-incubation with ADP, ED mutants. It is filed as binding. The following applies: ED-mutated constructs; MgADP 0.05 to 1.0 mM.
The subject of experiment [5] is SUR2A entire Q/N mutant/Kir6.2 KATP channels expressed in HEK293 cells. Nature of the experiment: Inside-out patch-clamp of entire Q/N mutant KATP channels. It is filed as cell-based. The following applies: glyburide 10 μM.
Experiment [6] concerns the target SUR2A entire deletion (Δ948–962)/Kir6.2 KATP channels expressed in HEK293 cells (UniProt P70170+Q14654, DEL948-962). Nature of the experiment: Inside-out patch-clamp of entire ED deletion KATP channels. It is filed as cell-based. The following applies: glyburide 10 μM, monophasic response.

Consider `Nc1ncnc2c1ncn2[C@@H]1O[C@H](COP(=O)([O-])OP(=O)([O-])O)[C@@H](O)[C@H]1O.[Mg+2]` [MgADP], for which the “MgADP concentration at maximum increase of 8-azido-[γ-32P]ATP labeling” value in experiment [1] was 500 µM. The “Reversal of ATP-induced channel inhibition by MgADP” value in experiment [2] is “unable to reverse such inhibition”; in experiment [3] (300 μM MgADP, channels inhibited by 300 μM ATP) it was “readily reversed”. Also, in experiment [4], the “Effect of MgADP on 8-azido-[γ-32P]ATP labeling” value is given as “did not affect labeling”.
For `COc1ccc(Cl)cc1C(=O)NCCc1ccc(S(=O)(=O)NC(=O)NC2CCCCC2)cc1` [glyburide], the “Glyburide responsiveness compared with wild type” value in experiment [5] was “reduced glyburide responsiveness”. Moreover, the “Glyburide-induced reduction in overall channel activity” value in experiment [6] turned out to be 21 ± 5%. Further, in experiment [3] (glyburide 10 μM, 300 μM MgADP), the “Pattern of glyburide blockade in the presence of MgADP” value is recorded as “both phases were blunted”. Also, in experiment [3] (glyburide 10 μM, AMP-PNP 50 μM), the “Profile of glyburide inhibition in the presence of AMP-PNP” value was “indistinguishable from the effect of glyburide in the absence of nucleotides”. In addition, in experiment [3] (glyburide 10 μM, no nucleotides), the “Fast phase: instantaneous blockade, fraction of the channel population” value is 59 ± 11%. Further, the “Slow phase: gradual dissipation of channel activity” value in experiment [3] (glyburide 10 μM, no nucleotides, within 2–3 min) is 93 ± 3%.
For `CC(N/C(=N\C#N)Nc1ccncc1)C(C)(C)C` (centres unmarked) [pinacidil], in experiment [3] (50 μM pinacidil, 300 μM ATP, relative to activity in the absence of nucleotides), the “Channel activity reversed by pinacidil against ATP inhibition” value is reported as “close to the maximum level”.
